Data published in ChEMBL document CHEMBL1137526, “The design and synthesis of N-1-alkylated-5-aminoarylalkylsubstituted-6-methyluracils as potential non-nucleoside HIV-1 RT inhibitors” (Bioorg Med Chem, 2007).
The source made the active and inactive calls. The calls are words filed in the database; no cut-off is given here.

Each compound was assayed against Human immunodeficiency virus type 1 reverse transcriptase (Human immunodeficiency virus 1, UniProt Q72547) (assay: Inhibition of HIV1 reverse transcriptase by ELISA).
How it was run: (§1)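 Recombinant HIV-1 RT, non-radioactive ELISA. Oligo(dT) attached through its 5'-phosphate to the plate acts as primer on a poly(A) template (10 µg/ml). Read-out by streptavidin-alkaline phosphatase with PNPP.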

Compound	IC50
Cc1ccc(NCc2c(C)n(COCc3ccccc3)c(=O)[nH]c2=O)cc1	13.8 µM
CCOCn1c(C)c(CNc2ccccn2)c(=O)[nH]c1=O	54.7 µM

The next lines start with the values.

IC50	Compound
26.2 µM	CCOCn1c(C)c(CNc2cc(C)ccc2C)c(=O)[nH]c1=O
> 100 µM	CCOCn1c(C)c(CNc2ccccc2[N+](=O)[O-])c(=O)[nH]c1=O
3.49 µM	Cc1c(CN(C)c2ccccc2)c(=O)[nH]c(=O)n1COCc1ccccc1
> 100 µM	Cc1c(CNc2cc(Cl)c(Cl)cc2Cl)c(=O)[nH]c(=O)n1COCc1ccccc1
0.82 µM	CCOCn1c(C)c(CNc2cc(Cl)c(Cl)cc2Cl)c(=O)[nH]c1=O
5.09 µM	Cc1c(CNC2CCCCC2)c(=O)[nH]c(=O)n1COCc1ccccc1

These compounds were tested against Human immunodeficiency virus type 1 reverse transcriptase (Human immunodeficiency virus 1) (UniProt Q72547) (assay: Inhibition of HIV1 reverse transcriptase upto 100 uM by ELISA).
How it was run: as §1

Compound	Activity
CCOCn1c(C)c(CNc2ncccn2)c(=O)[nH]c1=O	inactive
CCOCn1c(C)c(CNc2c(C)cccc2C)c(=O)[nH]c1=O	inactive
CCOCn1c(C)c(CN(C)c2ccccc2)c(=O)[nH]c1=O	inactive
Cc1c(CNc2ccc([N+](=O)[O-])cc2)c(=O)[nH]c(=O)n1COCc1ccccc1	inactive
Cc1c(CNc2ccccc2[N+](=O)[O-])c(=O)[nH]c(=O)n1COCc1ccccc1	inactive
Cc1c(CNc2cccc([N+](=O)[O-])c2)c(=O)[nH]c(=O)n1COCc1ccccc1	inactive
Cc1c(CNc2c(Cl)cc(Cl)cc2Cl)c(=O)[nH]c(=O)n1COCc1ccccc1	inactive

The remaining lines, values ahead:

Activity	Compound
inactive	CCOCn1c(C)c(CNc2cccc([N+](=O)[O-])c2)c(=O)[nH]c1=O
inactive	CCOCn1c(C)c(CNc2cccc3ccccc23)c(=O)[nH]c1=O
inactive	CCOCn1c(C)c(CNc2ccc([N+](=O)[O-])cc2)c(=O)[nH]c1=O
inactive	CCOCn1c(C)c(CNC2CCCCC2)c(=O)[nH]c1=O
inactive	CCOCn1c(C)c(CNc2ccc(C)cc2)c(=O)[nH]c1=O
inactive	CCOCn1c(C)c(CNc2c(Cl)cc(Cl)cc2Cl)c(=O)[nH]c1=O
